# Screening data (PubChem)
# ARFGAP1 inhibitor: inhibits rat ARF GTPase activating protein 1. Q62848. inhibition, % at 16.5 µM. 360,000 tested, 0.26% active. Arfgap1-stimulated ARF1 GTP hydrolysis, GDP FP detection. AID 651572;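 active means inhibition above a per-plate limit, mean inhibition of low control wells plus 3 SD, cut at about 25% in these data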;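 further: 0% = DMSO wells with enzyme and 100% = wells lacking Arfgap1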
#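 Assay system: Rat Arfgap1 GAP domain (His6, aa 1-136), purified enzyme | Buffer or medium: HEPES 25 mM pH 7.5, NaCl 150 mM, MgCl2, DTT | Schedule: GTP hydrolysis reaction 2 h at 25 °C | Signal: FP of antibody-bound GDP Alexa 633 tracer, ex 620/em 688 nm | Measure: Percent inhibition of Arfgap1-stimulated GTP hydrolysis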
# FGF22 binding: binders of recombinant human FGF22 by thermal shift. Q9HCT0. SYPRO orange fluorescence; percent of sucrose octasulfate shift, DMSO zero. activity (Tm shift, normalised), % at 9.99 µM. 340,000 tested, 1.5% active. AID 651658;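 active means mean Tm shift, scaled 0 neutral to 100 positive control, at about 1.3% or above, every replicate too, limit read from the data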
# Target sequence (Q9HCT0 whole entry, looked up): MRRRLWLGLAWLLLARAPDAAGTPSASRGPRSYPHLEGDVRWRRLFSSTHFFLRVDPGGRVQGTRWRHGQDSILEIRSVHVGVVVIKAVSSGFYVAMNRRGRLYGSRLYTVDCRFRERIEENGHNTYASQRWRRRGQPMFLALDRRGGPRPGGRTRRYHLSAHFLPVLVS
# ASAP1 GAP inh: inhibitors of human ASAP1 ArfGAP activity; Q9ULH1; ASAP1-stimulated ARF1 GTP hydrolysis, GDP FP detection; inhibition, % at 16.5 µM; 360,000 tested, 0.19% active; AID 624377; in the data active means inhibition above about 25%;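 further: 0% = vehicle with enzyme and substrate and 100% = no enzyme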
# Rtt109 Vps75: C. albicans Rtt109 histone acetyltransferase inhibition | purified Rtt109/Vps75, ThioGlo CoA-SH fluorescence, 4 h | AID 540336 | Q5AAJ8 | 330,000 tested, 0.16% active | inhibition, % at 34.9 µM;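 active means inhibition of at least 50% in every replicate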
# Target sequence (Q5AAJ8 whole entry, looked up): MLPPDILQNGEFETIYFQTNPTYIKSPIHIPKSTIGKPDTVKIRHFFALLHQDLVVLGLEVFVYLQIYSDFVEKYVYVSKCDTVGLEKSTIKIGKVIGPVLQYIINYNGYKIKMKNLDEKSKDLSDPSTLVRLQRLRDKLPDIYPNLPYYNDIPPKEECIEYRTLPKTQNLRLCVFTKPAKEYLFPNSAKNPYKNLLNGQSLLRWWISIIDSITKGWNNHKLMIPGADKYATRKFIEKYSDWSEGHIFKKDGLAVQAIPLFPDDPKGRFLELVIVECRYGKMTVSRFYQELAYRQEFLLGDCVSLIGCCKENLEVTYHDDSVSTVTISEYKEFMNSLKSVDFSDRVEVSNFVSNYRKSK
# Efflux pump inh: inhibitors of Candida antifungal efflux pumps expressed in yeast; AID 485275; 330,000 tested, 0.44% active; S. cerevisiae Candida pump triplex, Nile Red efflux; inhibition, % at 10 µM;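 active means plate passing quality check with inhibition over a set limit, or well fluorescence over plate mean plus 4 SD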;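 further: Nile Red retained in pooled yeast measured as flow cytometry median fluorescence; 0% = buffer negative control and 100% = Enniatin B positive control; higher means more Nile Red kept so more efflux inhibition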
# Numbers without * were called inactive; nt = not tested or not shown; ! = not active in a repeat. A selection: hits, their analogues and other compounds. The true share with any hit is near 1.9%.
SMILES,ARFGAP1 inhibitor,FGF22 binding,ASAP1 GAP inh,Rtt109 Vps75,Efflux pump inh
CCCOc1ccc(C(CC(=O)O)NC(=O)c2sc3ccccc3c2Cl)cc1 (configuration not stated),0.5,43.1*,-2.0,7.5,-0.2
CC1=CC(C)(C)NC(=S)N1c1ccc([N+](=O)[O-])cc1,13.4,43.0*,7.5,11.4,nt
O=C(NNC(=S)NC(=O)c1ccco1)c1ccc(F)cc1,-3.9,6.2*,4.1,-6.8,0.0
O=C(/C=C/c1ccc(Br)o1)Nc1nccs1,-2.7,44.0*,0.6,8.2,0.1
Cc1cc2nc(N3C(=O)CNC3=S)sc2cc1C,-2.8,43.2*,7.3,-5.9,0.0
CCNc1nc(SCC(=O)Nc2ccc(Cl)c(Cl)c2)nc(N(C)C)n1,-7.6,44.8*,3.1,1.5,0.1
COc1cccc(C(=O)Nc2ccc(NC(=O)c3ccco3)nc2)c1,7.3,nt,13.2,-0.2,0.1
COC(=O)[C@]1(C)N[C@H](CN(C)C(C)=O)[C@@H]2C(=O)N(Cc3ccccc3)C(=O)[C@@H]21,-6.1,43.9*,-8.6,-4.8,-0.4
Cc1ccc(C(=O)c2cc3ccccc3o2)cc1[N+](=O)[O-],-0.6,43.0*,-13.8,-5.0,-0.4
COc1ccccc1/C=C/C(=O)NCC(=O)N/N=C/c1ccccc1[N+](=O)[O-],-2.5,0.1,12.0,nt,-0.1
CCN(C(=O)Cc1c(C(=O)O)n(C)c2ccccc12)c1ccc(F)cc1,3.4,43.0*,-13.3,13.5,0.1
CC(C(=O)Nc1ccc(S(=O)(=O)N2CCCC2)cc1)N1CCc2ccccc2C1 (configuration not stated),0.0,0.0,-3.0,-5.0,0.3
COCCCNC(=S)N1CCN(Cc2ccc3c(c2)OCO3)CC1,-12.4,43.6*,-9.8,-2.4,0.1
N#C/C(=C/C=C/c1ccccc1)C(=O)Nc1ccccc1,1.8,0.2,-2.2,0.8,0.1
COc1ccc(NC(=O)CCN2C(=O)c3ccccc3C2=O)c(OC)c1,1.1,0.0,13.9,1.0,-0.1
CCOc1ccc(CCNC(=O)c2cc3c(C)nccc3[nH]c2=O)cc1OCC,10.9,0.2,-5.4,-2.8,0.3
O=C(CCN1C(=O)c2cccc3cccc(c23)C1=O)NCc1ccco1,-4.5,43.6*,-7.9,21.7,-0.1
COc1ccc(S(=O)(=O)N2CCCC2CNC(=O)C(=O)Nc2cccc(F)c2)cc1 (configuration not stated),-3.8,-0.2,7.8,-0.2,-0.1
Cc1ccc(S(=O)(=O)Nc2ccc3c(c2)C(=O)N([C@H](C)CO)C[C@@H](C)[C@H](CN(C)C(=O)c2ccncc2)OCCCC[C@@H](C)O3)cc1,nt,-0.1,nt,nt,nt
Cc1cc(NC(=O)c2ccc(N3C(=O)C4C5C=CC(C5)C4C3=O)cc2)no1 (configuration not stated),4.1,44.3*,10.2,1.9,0.5
Cc1ccc(S(=O)(=O)NC2=NCCCCC2)cc1,-0.6,43.1*,-5.3,-1.8,0.0
COc1ccc(S(=O)(=O)Nc2cccc3c2O[C@H](CN(C)Cc2ccc(C(F)(F)F)cc2)[C@@H](C)CN([C@@H](C)CO)C3=O)cc1,nt,-0.7,nt,nt,nt
CC1(C)Cc2ccccc2C(/C(C#N)=N/O)=N1,1.0,42.9*,3.5,-16.1,0.0
CCc1ccc(C2C3=C(CC(C)(C)CC3=O)OC3=C2C(=O)CC(C)(C)C3)cc1,2.9,0.9,8.7,nt,-0.1
COc1ccccc1[N+](=O)[O-],7.0,0.1,-0.3,4.3,-0.1
SMILES,ARFGAP1 inhibitor,FGF22 binding,ASAP1 GAP inh,Rtt109 Vps75,Efflux pump inh
O=C(N/N=C/C=C/c1ccccc1[N+](=O)[O-])c1ccncc1,9.0,-0.3,4.7,6.1,0.2
Cc1cccc(C(C)C)c1NC(=O)COC(=O)c1cc2ccccc2oc1=O,-10.4,-0.1,-5.8,6.7,0.0
CC(C)(C)n1nnnc1C(c1ccc2ncccc2c1)N1CCC(O)CC1 (configuration not stated),-0.5,43.7*,4.8,-2.3,0.1
CN1C(=O)c2cc(NC(=O)c3cccc(F)c3)ccc2OC[C@@H]2O[C@H](CC(=O)NCc3ccccc3)CC[C@H]21,nt,0.1,nt,nt,nt
CN(C)CC(=O)Nc1ccc2c(c1)[C@H]1C[C@H](CC(=O)NCC3CC3)O[C@H](CO)[C@H]1O2,nt,0.1,nt,nt,nt
Cc1cc(C)c2sc(C)[n+](CCCS(=O)(=O)[O-])c2c1,10.7,0.0,-19.9,90.1*,-0.1
CC(On1nnc2ccccc21)C(=O)N1CCN(Cc2ccccc2)CC1 (configuration not stated),-4.8,43.5*,-2.2,7.5,0.0
C1CCC(C(CC2CCCCN2)C2CCCCC2)CC1 (configuration not stated),-3.6,-0.3,-11.5,77.6*!,-0.2
CSc1ccccc1NC(=O)COC(=O)Cc1cccs1,-2.1,43.2*,-12.1,-5.7,-0.1
O=C(NCc1ccncc1)C(=O)NCC(c1ccco1)N1CCN(c2ccc(F)cc2)CC1 (configuration not stated),0.8,nt,-9.0,53.1*,0.0
CCOC(=O)CSc1ccc2ccccc2n1,2.1,43.4*,-2.8,-3.1,0.1
COc1ccc(-c2csc(/C=C/c3ccc4c(c3)OCO4)n2)cc1OC,1.2,nt,13.4,12.0,1.6
CSC1=NC(=O)/C(=C/c2ccc(SC)cc2)S1,5.5,43.2*,3.9,6.2,0.1
Cc1nn(S(=O)(=O)c2ccc(C(C)C)cc2)c(C)c1S(=O)(=O)N1CCOCC1,0.3,-0.1,-9.7,54.3*,-0.1
CC(=O)Nc1ccc(S(=O)(=O)NCCSCc2cccc(Cl)c2)cc1,-0.1,0.6,0.9,7.5,0.1
CS(=O)(=O)N1CCN(c2ccc(NC(=S)NC(=O)c3cccs3)cc2)CC1,2.4,43.9*,4.8,-1.5,0.0
O=C(O)c1cc(-n2nnnc2SCc2ccccc2F)ccc1Cl,-2.1,42.9*,-3.8,3.7,-0.3
Cc1cc(S(=O)(=O)NC2CCCCC2)ccc1OCC(=O)NCC1CCCO1 (configuration not stated),2.9,0.4,-1.4,13.4,-0.1
O=C(C[C@H]1CC[C@@H]2[C@H](COC[C@H](O)CN2C(=O)Nc2ccc(C(F)(F)F)cc2)O1)NCCc1ccncc1,nt,0.2,nt,nt,nt
O=C(Nn1cnnc1)c1ccc(OC(F)(F)C(F)C(F)(F)F)cc1 (configuration not stated),1.6,-0.1,6.6,4.2,-0.2
Nc1ccccc1SCC(=O)Nc1nc(-c2ccccc2)cs1,1.6,1.5*,3.5,13.3,-0.1
C/C(=N\NC(=O)c1ccc([N+](=O)[O-])cc1)c1cccc([N+](=O)[O-])c1,8.3,0.4,-5.1,17.4,-0.1
